Test results taken from ChEMBL document CHEMBL4138097, “Investigation of pyrazolo-sulfonamides as putative small molecule oxytocin receptor agonists” (Eur J Med Chem, 2017).
Active and inactive are the calls of the source. No cut-off for these calls is given here. Where a SMILES comes first, the peptide text is derived from it. Bridges are numbered along the chain shown (N, C = ends). [ ]: non-standard residue; d: D form. Orn = NCCC[C@H](N)C(=O)O; Mpa = O=C(O)CCS

How the values were obtained:
[1] = molecular target: T1, Vasopressin V1a receptor (Homo sapiens, UniProt P37288); assay: Agonist activity at human vasopressin 1a receptor expressed in HEK293 cell membranes assessed as increase in Ca2+ flux at 0.1 to 10 uM measured after 5 mins for every 2 secs by Ca5 dye based FLIPR assay; assay type: functional
Method in brief: (§1)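 Intracellular Ca2+ read by FLIPR with Ca5 dye in HEK or stably transfected CHO cells expressing hOTR or hV1aR. Compounds added alone at 100 nM and 10 μM. Response taken as the change in fluorescence.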
Target sequence in this assay (P37288 whole entry, looked up): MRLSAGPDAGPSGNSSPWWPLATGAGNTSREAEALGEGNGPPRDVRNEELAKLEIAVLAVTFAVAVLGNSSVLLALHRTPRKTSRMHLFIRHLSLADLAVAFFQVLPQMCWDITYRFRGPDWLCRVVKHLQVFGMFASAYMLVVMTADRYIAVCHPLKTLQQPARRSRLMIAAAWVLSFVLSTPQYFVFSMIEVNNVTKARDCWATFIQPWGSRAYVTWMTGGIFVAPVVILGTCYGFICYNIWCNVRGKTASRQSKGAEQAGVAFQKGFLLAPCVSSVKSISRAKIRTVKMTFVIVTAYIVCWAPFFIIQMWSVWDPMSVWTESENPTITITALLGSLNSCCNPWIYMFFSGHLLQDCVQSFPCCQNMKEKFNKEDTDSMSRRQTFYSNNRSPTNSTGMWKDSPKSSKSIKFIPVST

[2] = molecular target: T1, Vasopressin V1a receptor; assay: Antagonist activity at human vasopressin 1a receptor expressed in CHO cell membranes assessed as inhibition of AVP-induced IP1 accumulation by measuring IP1 level at 10 uM measured after 1 hr by fluorescence assay relative to control; assay type: functional, cell-based; design: scale not given: the % may be the effect or the level left
Target sequence in this assay (P37288 whole entry, looked up): as above

[3] = molecular target: T1, Vasopressin V1a receptor; assay: Agonist activity at human vasopressin 1a receptor expressed in HEK293 cell membranes assessed as induction of IP1 accumulation at 0.1 to 10 uM measured after 1 hr by fluorescence assay; assay type: functional, cell-based
Method in brief: (§2)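 IP1 accumulation in HEK or stably transfected CHO cells expressing hOTR or hV1aR. Compounds tested alone at 100 nM and 10 μM against vehicle (basal). Reference agonist was OT 10 nM at hOTR or AVP 10 nM at hV1aR. Non-transfected HEK cells given OT served as a specificity check. Mean ± S.E.M.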
Target sequence in this assay (P37288 whole entry, looked up): as above

[4] = molecular target: T2, Oxytocin receptor (Homo sapiens) (UniProt P30559); assay: Antagonist activity at human OTR expressed in HEK293 cell membranes assessed as inhibition of OT-induced IP1 accumulation by measuring IP1 level at 100 nM measured after 1 hr by flourescence assay relative to control; assay type: functional, cell-based; design: scale not given: the % may be the effect or the level left
T2 sequence (whole entry): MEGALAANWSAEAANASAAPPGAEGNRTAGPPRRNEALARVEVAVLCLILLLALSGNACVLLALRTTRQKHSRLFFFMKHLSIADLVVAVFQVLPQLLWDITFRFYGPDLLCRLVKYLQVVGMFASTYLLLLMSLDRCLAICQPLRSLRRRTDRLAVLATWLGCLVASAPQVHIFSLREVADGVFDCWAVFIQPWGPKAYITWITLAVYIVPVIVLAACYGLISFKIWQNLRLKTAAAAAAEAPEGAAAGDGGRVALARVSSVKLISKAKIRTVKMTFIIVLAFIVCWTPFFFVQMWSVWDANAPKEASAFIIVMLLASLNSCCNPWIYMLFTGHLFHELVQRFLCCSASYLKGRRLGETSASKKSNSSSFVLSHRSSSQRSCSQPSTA

[5] = molecular target: T3, Oxytocin receptor (Homo sapiens, UniProt P30559); assay: Antagonist activity at human OTR expressed in CHO cell membranes assessed as inhibition of OT-induced IP1 accumulation measured after 1 hr by fluorescence assay; assay type: functional, cell-based
T3 sequence (P30559 whole entry): T2 sequence (whole entry)

[6] = molecular target: T2, Oxytocin receptor (Homo sapiens); assay: Agonist activity at human OTR expressed in HEK293 cell membranes induction of IP1 accumulation at 0.1 to 10 uM measured after 1 hr by fluorescence assay; assay type: functional, cell-based; method in brief: as §2
[7] = molecular target: T1, Vasopressin V1a receptor; assay: Agonist activity at human vasopressin 1a receptor expressed in CHO cell membranes assessed as induction of IP1 accumulation at 0.1 to 10 uM measured after 1 hr by fluorescence assay; assay type: functional, cell-based; method in brief: as §2
Target sequence in this assay (P37288 whole entry, looked up): as the sequence (P37288 whole entry, looked up) above

[8] = molecular target: T1, Vasopressin V1a receptor; assay: (§3) Antagonist activity at human vasopressin 1a receptor expressed in HEK293 cell membranes assessed as inhibition of AVP-induced increase in Ca2+ flux by measuring intracellular calcium level at 10 uM preincubated for 5 mins followed by AVP addition measured after 5 mins for every 2 secs by Ca5 dye based FLIPR assay (reference value: 5.2 +/- 0.2%); assay type: functional
Method in brief: (§4)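 HEK cells were pre-incubated 5 min with compound (10 μM) or vehicle (0.1% DMSO). Agonist was then added: OT for hOTR, AVP for hV1aR. Peak Ca5 fluorescence was taken as fold-change over baseline. A 4-parameter fit gave pEC50 and Max. Run in duplicate with 5-6 independent replicates, mean ± S.E.M.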
Target sequence in this assay (P37288 whole entry, looked up): as the sequence (P37288 whole entry, looked up) above

[9] = molecular target: T3, Oxytocin receptor; assay: Displacement of [3H]-oxytocin from human OTR expressed in HEK293 cell membranes after 90 mins by microbeta scintillation counting method
[10] = molecular target: T1, Vasopressin V1a receptor; assay: Antagonist activity at human vasopressin 1a receptor expressed in CHO cell membranes assessed as inhibition of AVP-induced IP1 accumulation by measuring IP1 level at 100 nM measured after 1 hr by fluorescence assay relative to control; assay type: functional, cell-based; design: scale not given: the % may be the effect or the level left
Target sequence in this assay (P37288 whole entry, looked up): as the sequence (P37288 whole entry, looked up) above

[11] = molecular target: T2, Oxytocin receptor (Homo sapiens); assay: Agonist activity at human OTR expressed in CHO cell membranes assessed as induction of IP1 accumulation at 0.1 to 10 uM measured after 1 hr by fluorescence assay; assay type: functional, cell-based; method in brief: as §2
[12] = molecular target: T2, Oxytocin receptor (Homo sapiens); assay: Antagonist activity at human OTR expressed in CHO cell membranes assessed as inhibition of OT-induced IP1 accumulation by measuring IP1 level at 100 nM measured after 1 hr by fluorescence assay relative to control; assay type: functional, cell-based; design: scale not given: the % may be the effect or the level left
[13] = molecular target: T1, Vasopressin V1a receptor; assay: Antagonist activity at human vasopressin 1a receptor expressed in CHO cell membranes assessed as inhibition of AVP-induced IP1 accumulation by measuring IP1 level measured after 1 hr by fluorescence assay; assay type: functional, cell-based
Target sequence in this assay (P37288 whole entry): as the sequence (P37288 whole entry, looked up) above

[14] = molecular target: T2, Oxytocin receptor (Homo sapiens); assay: as §3, with “OTR” for “vasopressin 1a receptor”, “OT-induced” for “AVP-induced”, “OT” for “AVP”, “4.5” for “5.2”, “0.1%)” for “0.2%)”; assay type: functional; method in brief: as §4
[15] = molecular target: T2, Oxytocin receptor (Homo sapiens); assay: Antagonist activity at human OTR expressed in HEK293 cell membranes assessed as inhibition of OT-induced IP1 accumulation by measuring IP1 level at 10 uM measured after 1 hr by fluorescence assay relative to control; assay type: functional, cell-based; design: scale not given: the % may be the effect or the level left
[16] = molecular target: T1, Vasopressin V1a receptor; assay: Antagonist activity at human vasopressin 1a receptor expressed in HEK293 cell membranes assessed as inhibition of AVP-induced IP1 accumulation measured after 1 hr by fluorescence assay; assay type: functional, cell-based
Target sequence in this assay (P37288 whole entry): as the sequence (P37288 whole entry, looked up) above

[17] = molecular target: T1, Vasopressin V1a receptor; assay: Displacement of [3H]-vasopressin from human vasopressin 1a receptor expressed in HEK293 cell membranes after 90 mins by microbeta scintillation counting method
Target sequence in this assay (P37288 whole entry): as the sequence (P37288 whole entry, looked up) above

[18] = molecular target: T2, Oxytocin receptor (Homo sapiens); assay: Agonist activity at human OTR expressed in HEK293 cell membranes assessed as increase in Ca2+ flux at 0.1 to 10 uM measured after 5 mins for every 2 secs by Ca5 dye based FLIPR assay; assay type: functional; method in brief: as §1
[19] = molecular target: T1, Vasopressin V1a receptor; assay: Agonist activity at human vasopressin 1a receptor expressed in CHO cell membranes assessed as increase in Ca2+ flux at 0.1 to 10 uM measured after 5 mins for every 2 secs by Ca5 dye based FLIPR assay; assay type: functional; method in brief: as §1
[20] = molecular target: T1, Vasopressin V1a receptor; assay: Antagonist activity at human vasopressin 1a receptor expressed in HEK293 cell membranes assessed as inhibition of AVP-induced IP1 accumulation by measuring IP1 level at 10 uM measured after 1 hr by fluorescence assay relative to control; assay type: functional, cell-based; design: scale not given: the % may be the effect or the level left
[21] = molecular target: T2, Oxytocin receptor (Homo sapiens); assay: Positive allosteric modulation of human OTR expressed in HEK293 cell membranes assessed as increase in OT-induced IP1 accumulation at 10 uM measured after 1 hr by fluorescence assay; assay type: functional, cell-based
Method in brief: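 hOTR-transfected HEK cells treated with ~EC10 OT (3 nM) plus compound (10 μM) or vehicle (0.1% DMSO). IP1 measured and compared with OT plus vehicle. Mean ± S.E.M.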

[22] = molecular target: T3, Oxytocin receptor; assay: Antagonist activity at human OTR expressed in HEK293 cell membranes assessed as inhibition of OT-induced IP1 accumulation measured after 1 hr by fluorescence assay; assay type: functional, cell-based
[23] = molecular target: T2, Oxytocin receptor (Homo sapiens); assay: Agonist activity at human OTR expressed in CHO cell membranes assessed as increase in Ca2+ flux at 0.1 to 10 uM measured after 5 mins for every 2 secs by Ca5 dye based FLIPR assay; assay type: functional; method in brief: as §1
[24] = molecular target: T1, Vasopressin V1a receptor; assay: Antagonist activity at human vasopressin 1a receptor expressed in HEK293 cell membranes assessed as inhibition of AVP-induced IP1 accumulation by measuring IP1 level at 100 nM measured after 1 hr by fluorescence assay relative to control; assay type: functional, cell-based; design: scale not given: the % may be the effect or the level left
[25] = molecular target: T2, Oxytocin receptor (Homo sapiens); assay: Antagonist activity at human OTR expressed in CHO cell membranes assessed as inhibition of OT-induced IP1 accumulation by measuring IP1 level at 10 uM measured after 1 hr by fluorescence assay relative to control; assay type: functional, cell-based; design: scale not given: the % may be the effect or the level left

| Compound | Activity [1] | Activity [2] | Activity [3] | Activity [4] | IC50 [5] | Activity [7] | %max [8] | Ki [9] | Activity [10] | Activity [11] | Activity [12] | IC50 [13] | %max [14] | Activity [15] | IC50 [16] | Ki [17] | Activity [18] | Activity [19] | Activity [20] | Activity [21] | further results |
| --- | --- | --- | --- | --- | --- | --- | --- | --- | --- | --- | --- | --- | --- | --- | --- | --- | --- | --- | --- | --- | --- |
| O=S(=O)(Nc1ccnn1-c1ccccn1)c1ccc(C(F)(F)F)cc1 | inactive | 83.1% | inactive | 70.6% | > 10 µM | inactive | 5.3% | > 10 µM | 84.8% | inactive | 83.2% | > 10 µM | 4.4% | 65.5% | > 10 µM | > 10 µM | inactive | inactive | 104% | inactive | IC50 ([22]; read-out: pIC50 (converted)): > 10 µM; Activity [23]: inactive; Activity [24]: 109%; Activity [25]: 82.1% |
| O=S(=O)(Nc1ccnn1-c1ccccn1)c1ccc(Cl)cc1 | inactive | 116% | inactive | 89.5% | > 10 µM | inactive | 5.3% | > 10 µM | 103% | inactive | 83.9% | > 10 µM | 4.5% | 78.1% | > 10 µM | > 10 µM | inactive | inactive | 80.2% | inactive | IC50 ([22]; read-out: pIC50 (converted)): > 10 µM; Activity [23]: inactive; Activity [24]: 85.9%; Activity [25]: 71.1% |
| CCOc1ccc(C[C@H]2NC(=O)CCSSC[C@@H](C(=O)N3CCC[C@H]3C(=O)N[C@@H](CCCN)C(=O)NCC(N)=O)NC(=O)[C@H](CC(N)=O)NC(=O)[C@H]([C@@H](C)O)NC(=O)[C@H]([C@@H](C)CC)NC2=O)cc1 [ATOSIBAN] ([Mpa][dY](Et)ITNCP[Orn]G-NH2; disulfide 1-6) |  |  |  |  |  |  |  |  |  |  |  |  |  |  |  |  |  |  |  |  | IC50 ([22]; read-out: IC50): 0.372 µM |

The next lines start with results.

| Activity [1] | Activity [2] | Activity [3] | Activity [4] | IC50 [5] | Activity [7] | %max [8] | Ki [9] | Activity [10] | Activity [11] | Activity [12] | IC50 [13] | %max [14] | Activity [15] | IC50 [16] | Ki [17] | Activity [18] | Activity [19] | Activity [20] | Activity [21] | Compound | further results |
| --- | --- | --- | --- | --- | --- | --- | --- | --- | --- | --- | --- | --- | --- | --- | --- | --- | --- | --- | --- | --- | --- |
| inactive | 79.3% | inactive | 98.3% | > 10 µM | inactive | 5.1% | > 10 µM | 86.5% | inactive | 85.5% | > 10 µM | 4.4% | 90.4% | > 10 µM | > 10 µM | inactive | inactive | 77.9% | inactive | Cn1nccc1NS(=O)(=O)c1ccc(C(F)(F)F)cc1 | Activity [6]: inactive; IC50 ([22]; read-out: pIC50 (converted)): > 10 µM; Activity [23]: inactive; Activity [24]: 84.7%; Activity [25]: 79.5% |
| inactive | 105% | inactive | 82.5% | > 10 µM | inactive | 5% | > 10 µM | 100% | inactive | 90.5% | > 10 µM | 4% | 72.5% | > 10 µM | > 10 µM | inactive | inactive | 105% | inactive | Cn1nccc1NS(=O)(=O)c1ccc(Cl)cc1 | Activity [6]: inactive; IC50 ([22]; read-out: pIC50 (converted)): > 10 µM; Activity [23]: inactive; Activity [24]: 112%; Activity [25]: 94.7% |
